Here are results for 13 molecules from ChEMBL document CHEMBL3414569, “Amino acid modified xanthone derivatives: novel, highly promising membrane-active antimicrobials for multidrug-resistant Gram-positive bacterial infections” (J Med Chem, 2015).

Usually MIC stands for the lowest concentration that inhibits growth of the organism. As usually defined, the HC50 is the concentration that lyses half of the red blood cells.

Converted amounts (≈) assume the structure as drawn.

Series [1] in a line: Selectivity index, ratio of HC50 for induction of hemolysis in New Zealand white rabbit RBC to MIC for Staphylococcus aureus DM21455.
Series [2] has as its system Staphylococcus aureus. In words: Antimicrobial activity against methicillin resistant Staphylococcus aureus DM09809R by broth macrodilution method. Type of series: functional. The gist of the method: (§1)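 Broth macrodilution MIC in Mueller Hinton broth following CLSI guidelines. Inoculum was prepared by direct colony suspension from an 18−20 h tryptic soy agar plate.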

The nature of series [3]: Selectivity index, ratio of HC50 for induction of hemolysis in New Zealand white rabbit RBC to MIC for Staphylococcus aureus DM09809R.
Series [4] is described as follows: Selectivity index, ratio of HC50 for induction of hemolysis in New Zealand white rabbit RBC to MIC for Bacillus cereus ATCC 11778.
Series [5] is described as follows: Retention time of the compound. Type of series: physicochemical. The method, boiled down:
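Reverse-phase HPLC of 20 μL injections of a 10 μg/mL sample at 1 mL/min. Gradient: 5−55% ACN over 5 min, then 55−95% over 15 min.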

The subject of series [6] is Staphylococcus aureus. Kind of series: Antimicrobial activity against Staphylococcus aureus DM4001 by broth macrodilution method. Type of series: functional. The gist of the method: as §1
The nature of series [7]: Selectivity index, ratio of HC50 for induction of hemolysis in New Zealand white rabbit RBC to MIC for Staphylococcus aureus DM4001.
Series [8] relates to Staphylococcus aureus. Kind of series: Antimicrobial activity against methicillin resistant Staphylococcus aureus DM21455 by broth macrodilution method. Format: functional. The gist of the method:
as §1

A further series concerns Bacillus cereus. Kind of series: Antimicrobial activity against Bacillus cereus ATCC 11778 by broth macrodilution method. Format: functional. The method, boiled down:
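CLSI broth macrodilution in Mueller Hinton broth. Inoculum was made by direct colony suspension from colonies on an 18−20 h tryptic soy agar plate. The value is the MIC.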

A short description of series [9]: Induction of hemolysis in New Zealand white rabbit RBC after 1 hr. Type of series: cell-based, Oryctolagus cuniculus, Erythrocyte. The following applies: for HC50 at 1 h: New Zealand white, red blood cells (RBC). The gist of the method:
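Fresh red blood cells isolated from New Zealand white rabbits. Lysis measured over a compound concentration series; HC50 taken as the concentration lysing 50% of RBCs.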

As to `CCOC(=O)[C@H](CCCNC(=N)N)NC(=O)COc1cc2oc3cc(OCC(=O)N[C@@H](CCCNC(=N)N)C(=O)OCC)c(OC)c(CC=C(C)C)c3c(=O)c2c(O)c1CC=C(C)C`, the Selectivity Index worked out at 9 in [1], 5 in series [3], 5 in [4] and 9 in [7]. In addition, the minimal inhibitory concentration (MIC) in the series with Staphylococcus aureus [2] turned out to be 12 µg/mL (≈ 13.4 µM); in the series on Staphylococcus aureus [6], 6 µg/mL (≈ 6.7 µM); in the series on Staphylococcus aureus [8], 6 µg/mL (≈ 6.7 µM); against Bacillus cereus, 12 µg/mL (≈ 13.4 µM). In addition, the Retention_time in series [5] is reported as 8.38 min. For the same molecule, in series [9], the 50% haemolytic concentration (HC50) at 1 h was 56 µg/mL.

Consider `N=C(N)NCCCCC(=O)Nc1cc(C(F)(F)F)cc(NC(=O)c2cc(C(=O)Nc3cc(C(F)(F)F)cc(NC(=O)CCCCNC(=N)N)c3O[C@@H]3CCNC3)ncn2)c1O[C@@H]1CCNC1` [BRILACIDIN], for which the Selectivity Index in series [1], in series [3], in [4] and in series [7] was 44 throughout. Further, the minimum inhibitory concentration (MIC) with Staphylococcus aureus [2], in the series on Staphylococcus aureus [6], against Staphylococcus aureus [8] and in the series on Bacillus cereus was 4 µg/mL (≈ 4.27 µM) each time. The molecule further showed a 50% haemolytic concentration (HC50) at 1 h in [9] of 175 µg/mL.

Regarding `COc1c(O)cc2oc3cc(O)c(CC=C(C)C)c(O)c3c(=O)c2c1CC=C(C)C` [MANGOSTIN], the Selectivity Index in series [1], in [3], in [4] and in [7] was 5 in each case. The minimum inhibitory concentration (MIC) with Staphylococcus aureus [2], against Staphylococcus aureus [6], with Staphylococcus aureus [8] and with Bacillus cereus was 2 µg/mL (≈ 4.87 µM) each time.

Consider `O=c1c2ccc(OCCCCBr)cc2oc2cc(OCCCCBr)cc(O)c12`, for which the minimum inhibitory concentration (MIC) in the series on Staphylococcus aureus [6] was more than 50 µg/mL.

Molecule `CCN(CC)CCCCOc1ccc2c(=O)c3c(O)cc(OCCCCN(CC)CC)cc3oc2c1` returned a minimal inhibitory concentration (MIC) against Staphylococcus aureus [6] of more than 50 µg/mL.

As to `COc1c(OCCCCBr)cc2oc3cc(OCCCCBr)c(CCC(C)C)c(O)c3c(=O)c2c1CCC(C)C`, the MIC against Staphylococcus aureus [6] is more than 50 µg/mL.

Take `O=c1c2ccc(O)cc2oc2cc(O)cc(O)c12`: the MIC in the series on Staphylococcus aureus [6] was more than 50 µg/mL.

The molecule `COc1c(O)cc2oc3cc(O)c(CCC(C)C)c(O)c3c(=O)c2c1CCC(C)C` yielded an MIC in the series on Staphylococcus aureus [6] of 50 µg/mL (≈ 121 µM).

For `COc1c(OCC(=O)O)cc2oc3cc(OCC(=O)O)c(CC=C(C)C)c(O)c3c(=O)c2c1CC=C(C)C`, the MIC against Staphylococcus aureus [2], in the series on Staphylococcus aureus [6], against Staphylococcus aureus [8] and against Bacillus cereus was more than 50 µg/mL each time. The HC50 at 1 h in series [9] was more than 400 µg/mL.

Regarding `COC(=O)C(Cc1cnc[nH]1)NC(=O)COc1cc2oc3cc(OCC(=O)NC(Cc4cnc[nH]4)C(=O)OC)c(OC)c(CC=C(C)C)c3c(=O)c2c(O)c1CC=C(C)C` (configuration not stated), the MIC against Staphylococcus aureus [2], with Staphylococcus aureus [6], against Staphylococcus aureus [8] and with Bacillus cereus was more than 50 µg/mL in each case. The same molecule had a 50% haemolytic concentration (HC50) at 1 h in series [9] of more than 400 µg/mL.

On to `CCCCCCCCNCCC[C@@H](C)[C@H]1CC[C@H]2[C@H]3[C@H](OCCCN)C[C@H]4C[C@H](OCCCN)CC[C@]4(C)[C@H]3C[C@H](OCCCN)[C@]12C`, for which the Selectivity Index in series [1], in series [3], in series [4] and in series [7] was 73 throughout. Besides, the MIC in the series with Staphylococcus aureus [2], in the series on Staphylococcus aureus [6], against Staphylococcus aureus [8] and in the series on Bacillus cereus was 0.4 µg/mL (≈ 0.591 µM) in each case. This molecule also gave an MHC in [9] (erythrocyte, 1 h) of 29 µg/mL.

In the series with Staphylococcus aureus [6], `CCN(CC)CCCCOc1cc2oc3cc(OCCCCN(CC)CC)c(OC)c(CCC(C)C)c3c(=O)c2c(O)c1CCC(C)C` had a minimum inhibitory concentration (MIC) of 3 µg/mL (≈ 4.48 µM).

As for `COC(=O)C(CCCCN)NC(=O)COc1cc2oc3cc(OCC(=O)NC(CCCCN)C(=O)OC)c(OC)c(CC=C(C)C)c3c(=O)c2c(O)c1CC=C(C)C` (configuration not stated), the MIC against Staphylococcus aureus [2] was 6 µg/mL (≈ 7.4 µM); in the series on Staphylococcus aureus [6] it was 6 µg/mL (≈ 7.4 µM); in the series with Staphylococcus aureus [8], 12 µg/mL (≈ 14.8 µM); in the series with Bacillus cereus it was 12 µg/mL (≈ 14.8 µM). In [9], this molecule returned an HC50 at 1 h of 39 µg/mL.
